In ChEMBL document CHEMBL1140966, “Syntheses and evaluation of 3-(3-bromo phenyl)-5-phenyl-1-(thiazolo [4,5-b] quinoxaline-2-yl)-2-pyrazoline derivatives” (Eur J Med Chem, 2008):

Tests used:
[1] = tested on: Entamoeba histolytica; test: Antiamoebic activity against Entamoeba histolytica HMI:IMSS after 72 hrs by microdilution method; type: functional, organism-based
How it was run: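 E. histolytica HMI:IMSS trophozoites grown in TYIS-33 medium. Compounds dissolved in DMSO, made up to 1 mg/ml with medium, then twofold serial dilutions in 96-well plates. 1.7 × 10⁴ viable organisms/well; plates gassed with nitrogen for 10 min, 37 °C for 72 h. Cells methanol-fixed and eosin-stained, dye released with 0.1 N NaOH, OD read at 490 nm. IC50 taken from linear regression of % inhibition vs log dose.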

[2] = Safety index, ratio of IC50 for human kidney epithelial cells to IC50 for Entamoeba histolytica HMI:IMSS; type: toxicity, cell-based, Epithelial cell; settings: read-out: Ratio IC50
How it was run: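 Ratio computed as toxicity IC50 in human kidney epithelial cells (concentration killing 50% of cells, MTT) over protozoal IC50 against E. histolytica (concentration killing 50% of amoebae).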

[3] = Cytotoxicity against human kidney epithelial cells after 44 hrs by MTT assay; type: cell-based; settings: Epithelial cell
How it was run: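 Transformed human kidney epithelial (Graham) cells kept at 37 °C in 5% CO2. Trypsinized cells adjusted to 0.5 million cells/mL and plated with compound. After 44 h, 2 mM MTT added for a further 4 h, then DMSO added to dissolve formazan. Absorbance read at 540 nm with 690 nm reference; % viability calculated against controls.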

| SMILES | IC50 [1] | selectivity ratio [2] | IC50 [3] |
| --- | --- | --- | --- |
| CCc1ccccc1C1CC(c2cccc(Br)c2)=NN1C(N)=S (centres undefined) | 2610 nM |  |  |
| NC(=S)N1N=C(c2cccc(Br)c2)CC1c1cccc(Cl)c1Cl (centres undefined) | 560 nM |  |  |
| CCc1ccccc1C1CC(c2cccc(Br)c2)=NN1c1nc2nc3ccccc3nc2s1 (centres undefined) | 2490 nM | > 24.1 | > 60000 nM |
| CC(C)c1ccccc1C1CC(c2cccc(Br)c2)=NN1c1nc2nc3ccccc3nc2s1 (centres undefined) | 1870 nM | > 32.1 | > 60000 nM |
| Clc1cccc(C2CC(c3cccc(Br)c3)=NN2c2nc3nc4ccccc4nc3s2)c1Cl (centres undefined) | 700 nM | > 85.7 | > 60000 nM |
| Cc1cc(C)c(/C=C/C(=O)c2cccc(Br)c2)c(C)c1 | 1800 nM |  |  |
| Cc1ccc(/C=C/C(=O)c2cccc(Br)c2)cc1 | 2490 nM |  |  |
| O=C(/C=C/c1ccccc1Cl)c1cccc(Br)c1 | 2230 nM |  |  |
| Brc1cccc(C2=NN(c3nc4nc5ccccc5nc4s3)C(c3ccccc3)C2)c1 (centres undefined) | 140 nM | > 428 | > 60000 nM |
| Brc1cccc(C2=NN(c3nc4nc5ccccc5nc4s3)C(c3c[nH]c4ccccc34)C2)c1 (centres undefined) | 80 nM | > 750 | > 60000 nM |
| CC(C)c1ccccc1/C=C/C(=O)c1cccc(Br)c1 | 1920 nM |  |  |
| O=C(/C=C/c1ccc(Cl)cc1Cl)c1cccc(Br)c1 | 1110 nM |  |  |
| NC(=S)N1N=C(c2cccc(Br)c2)CC1c1ccccc1 (centres undefined) | 190 nM |  |  |
| Cc1ccc(C2CC(c3cccc(Br)c3)=NN2C(N)=S)cc1 (centres undefined) | 4380 nM |  |  |
| Cc1cc(C)c(C2CC(c3cccc(Br)c3)=NN2C(N)=S)c(C)c1 (centres undefined) | 1710 nM |  |  |
| Cc1ccc(C2CC(c3cccc(Br)c3)=NN2c2nc3nc4ccccc4nc3s2)cc1 (centres undefined) | 100 nM | > 600 | > 60000 nM |
| Cc1cc(C)c(C2CC(c3cccc(Br)c3)=NN2c2nc3nc4ccccc4nc3s2)c(C)c1 (centres undefined) | 1290 nM | > 46.5 | > 60000 nM |
| Clc1ccccc1C1CC(c2cccc(Br)c2)=NN1c1nc2nc3ccccc3nc2s1 (centres undefined) | 680 nM | > 88.2 | > 60000 nM |
| NC(=S)N1N=C(c2cccc(Br)c2)CC1c1ccccc1Cl (centres undefined) | 1900 nM |  |  |
| NC(=S)N1N=C(c2cccc(Br)c2)CC1c1c[nH]c2ccccc12 (centres undefined) | 2280 nM |  |  |
| CC(C)c1ccccc1C1CC(c2cccc(Br)c2)=NN1C(N)=S (centres undefined) | 2340 nM |  |  |
| Cc1ncc([N+](=O)[O-])n1CCO [METRONIDAZOLE] |  | > 55.5 | > 100000 nM |
